Screens (PubChem BioAssay)
Compounds with a hit are over-represented: about 3% of the library has one in this group of screens.
TRPC4 act – opens the mouse TRPC4 cation channel; 0.49% of 310,000 active; Q9QUQ5; AID 2237; HEK293 TRPC4beta/mu-opioid, Fluo4 calcium fluorescence; active compounds read high; B-score at 10 µM;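 active = B-score above 5 SD of library B-scores, and initial fluorescence ratio not above library mean plus 5 SD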;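 also: positive B-score marks a calcium rise read as TRPC4 activation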
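Material: TRPC4beta and mu-opioid receptor HEK293 stable cells | Incubation: 45 min room-temperature Fluo4 loading, 110 s read | Detection: Kinetic Fluo4 calcium fluorescence | Measure: Integrated baseline-normalised fluorescence ratio, converted to per-well B score | Benchmarks: Low control buffer alone, high control maximal DAMGO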
TRPC6 act – activators of mouse TRPC6 channel | HEK293-TRPC6 membrane potential dye fluorescence; active compounds read high | B-score at 10 µM | 0.13% of 310,000 active;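 active = B-score of the integrated fluorescence ratio above library mean plus 3 SD, and starting fluorescence ratio within library mean plus 5 SD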;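 also: higher score means more depolarization so channel activation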
TRPC4 inh – blocks the mouse TRPC4 cation channel; AID 2247; B-score at 10 µM; Q9QUQ5; 0.39% of 300,000 active; HEK293 TRPC4beta/mu-opioid, DAMGO-evoked Fluo4 calcium flux; active compounds read low;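 active = B-score over 3 SD under the library average, no early fluorescence shift, positive overall ratio signal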
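Assay system: Stable TRPC4beta/mu-opioid receptor HEK293 cells | Reagent: DAMGO in two steps, submaximal then maximal | Compound dosing: Single concentration per test compound | Signal: Fluo4 Ca2+ flux fluorescence | Evaluation: Per-well B score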
TRPC4 PAM – allosterically enhances the mouse TRPC4 cation channel. Q9QUQ5. HEK293 TRPC4beta/mu-opioid, DAMGO EC20, Fluo-4 Ca2+ flux; active compounds read high. B-score at 10 µM. 0.42% of 310,000 active. AID 2227;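 active = B-score of calcium response area above 5 SD of library B-scores, with initial fluorescence ratio within 5 SD of library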;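 also: B-score of integrated fluorescence ratio over time as area under calcium response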
TRPC6 inh – inhibitors of mouse TRPC6 channel | 1.1% of 310,000 active | B-score at 10 µM | HEK293-TRPC6, membrane potential dye, ACh-evoked depolarization; active compounds read low;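 active = B-score under library mean minus 3 SD, initial fluorescence not abnormally high, positive integrated signal ratio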;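 also: B-score derived from integrated fluorescence ratio over the kinetic read; more negative B-score means stronger inhibition of depolarization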
Kir21 inh – blocks the mouse Kir2.1 inward-rectifier potassium channel | P35561 | 0.85% of 310,000 active | HEK293-Kir2.1, FluxOR thallium flux fluorescence; active compounds read low | AID 1672 | B-score at 10 µM;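 active = fluorescence ratio B-score at or below minus 3 SD of library scores, with starting-brightness B-score within 2 SD, cut at about -4.2 in these data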;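 also: channel flux triggered by added potassium and thallium sulfate stimulus; B-score of peak minus minimum fluorescence over baseline after thallium stimulus; more negative B-score means stronger Kir2.1 block with less thallium influx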
Target sequence (P35561 whole entry, looked up): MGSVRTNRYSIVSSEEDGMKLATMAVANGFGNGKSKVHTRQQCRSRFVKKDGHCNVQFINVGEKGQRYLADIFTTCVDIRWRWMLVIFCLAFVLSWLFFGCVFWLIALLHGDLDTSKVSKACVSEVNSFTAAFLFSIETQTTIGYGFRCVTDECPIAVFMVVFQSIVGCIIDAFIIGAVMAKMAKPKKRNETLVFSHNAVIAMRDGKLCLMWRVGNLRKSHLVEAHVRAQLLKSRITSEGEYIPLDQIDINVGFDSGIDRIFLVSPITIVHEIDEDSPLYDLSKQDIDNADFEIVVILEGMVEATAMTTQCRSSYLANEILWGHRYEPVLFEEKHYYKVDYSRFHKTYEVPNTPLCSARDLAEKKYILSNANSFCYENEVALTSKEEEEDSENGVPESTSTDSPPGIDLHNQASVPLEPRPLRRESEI
TRPC4 spec 2 – second selectivity test of TRPC6 inhibitors: effect on mouse TRPC4; shares compounds with TRPC6 inh; HEK293 TRPC4/MOR, membrane potential dye fluorescence; channel activated by saturating DAMGO dose; inhibition, % at 10 µM; 42% of 920 active; AID 2776;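 active = compounds whose fluorescence signal differed from control wells by over 3 SD, either direction, in both duplicate plates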
TRPC4 spec – mouse TRPC4 off-target activity of TRPC6 inhibitors; shares compounds with TRPC6 inh; HEK293 TRPC4/mu-opioid, membrane potential fluorescence; activity change, negative = inhibition, % at 10 µM; 61% of 920 active;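 active = rise or fall in signal beyond 3 SD of buffer-only wells in both replicate plates, either sign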;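 also: integrated kinetic ratio of fluorescence range over baseline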
HEK293 MPD ctr 2-1 – second counter-screen for TRPC6 inhibitors: parental HEK293 cells. shares compounds with TRPC6 inh. parental HEK293 membrane potential dye fluorescence; maximal acetylcholine challenge after compound addition. signal change vs control, % at 10 µM. 31% of 920 active;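 active = membrane potential signal moving either way by over 3 SD of the maximum-effect control, in both duplicate plates, meaning non-specific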
HEK293 MPD ctr-1 – counter-screen for TRPC6 inhibitors: effect in parental HEK293 cells; shares compounds with TRPC6 inh; parental HEK293 membrane potential dye fluorescence; membrane potential signal change, % at 10 µM; 60% of 920 active;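 active = membrane potential signal shifting up or down by more than 3 SD of buffer-only wells, on both duplicate plates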
HEK293 MPD ctr-2 – checks TRPC6 modulator effects in parental HEK293 cells; membrane potential dye fluorescence; AID 488924; membrane potential signal change, % at 10 µM; 51% of 2,400 active; shares compounds with TRPC6 inh;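 active = membrane potential signal moves up or down beyond 5 SD from buffer-only wells, on both duplicate plates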
HEK293 MPD ctr 2-2 – second check of TRPC6 modulator effects in parental HEK293 cells | AID 488926 | membrane potential dye fluorescence; after compound, maximal acetylcholine stimulation | inhibition, % at 10 µM | 14% of 2,400 active | shares compounds with TRPC6 inh;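 active = membrane potential signal drops by more than 5 SD from the mean control signal, in both duplicate plates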;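 also: plate controls were acetylcholine ECmax control wells for no effect and buffer only wells for full effect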
TRPC4 ctr mod – mouse TRPC4 off-target activity of TRPC6 modulators. shares compounds with TRPC6 inh. HEK293 TRPC4/mu-opioid, membrane potential fluorescence. percent change from control (negative = decrease, positive = increase), % at 10 µM. 69% of 2,400 active;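 active = membrane potential signal moved up or down beyond 5 SD of buffer control wells, in both duplicate plates, actives on both sides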;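 also: plate controls were assay buffer wells for no effect and DAMGO maximal-effect wells for full effect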
TRPC4 ctr inh 2 – second selectivity test of TRPC6 modulators against mouse TRPC4; 55% of 2,400 active; HEK293 TRPC4/mu-opioid, membrane potential dye fluorescence; stimulated with maximal-effect DAMGO; shares compounds with TRPC6 inh; inhibition, % at 10 µM;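 active = drop in membrane potential signal beyond 5 SD of the control wells in both duplicate plates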;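 also: TRPC4 counter screen for TRPC6 hits run under conditions tuned for TRPC6 not TRPC4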
TRPC6 block conf – mouse TRPC6 inhibitor confirmation; HEK293-TRPC6, membrane potential dye, ACh-evoked depolarization; AID 488960; 43% of 3,300 active; shares compounds with TRPC6 inh; inhibition, % at 10 µM;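 active = fluorescence ratio falls more than 5 SD below the full-stimulation control mean, in both duplicate runs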;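 also: integrated fluorescence ratio of peak minus minimum over baseline after agonist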
TRPC6 act conf – mouse TRPC6 activator confirmation | HEK293-TRPC6 membrane potential dye fluorescence, FDSS | AID 488961 | shares compounds with TRPC6 inh | activation, % at 10 µM | 11% of 2,800 active;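 active = ratio signal rise beyond 5 SD above unstimulated control wells' mean, seen in both duplicate runs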;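 also: plate controls were buffer EC0 wells for no effect and acetylcholine ECmax response for full effect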
An asterisk follows results filed as active; ! = repeats disagree.

For COc1ccc(O)c(/C=N/Nc2nc3ccccc3[nH]2)c1 the results were TRPC4 act inactive, TRPC6 act inactive, TRPC4 inh inactive, TRPC4 PAM inactive, TRPC6 inh -5*, Kir21 inh 0.95, HEK293 MPD ctr-2 inactive, HEK293 MPD ctr 2-2 inactive, TRPC4 ctr mod inactive, TRPC4 ctr inh 2 inactive, TRPC6 block conf inactive and TRPC6 act conf inactive.
Screening COc1cc(/C=C/C(=O)c2ccc(C)c([N+](=O)[O-])c2)cc(OC)c1O returned TRPC4 act inactive, TRPC6 act inactive, TRPC4 inh inactive, TRPC4 PAM inactive, TRPC6 inh inactive and Kir21 inh 2.03.
CCOC(=O)N1CCC(NC(=O)c2cc(COc3ccccc3SC)on2)CC1 was read as TRPC4 act inactive, TRPC6 act inactive, TRPC4 inh inactive, TRPC4 PAM inactive, TRPC6 inh inactive and Kir21 inh 1.8.
`CC1CC1C(=O)OCc1cc(=O)n2cc(Br)ccc2n1` (stereo not drawn) gave TRPC4 act inactive, TRPC6 act inactive, TRPC4 inh inactive, TRPC4 PAM inactive, TRPC6 inh inactive and Kir21 inh -0.26.
Screening CC[N+](C)(CC)CCC/C(=N/O)C(O)(c1ccccc1)c1ccccc1 returned TRPC4 act inactive, TRPC6 act inactive, TRPC4 inh inactive, TRPC4 PAM inactive, TRPC6 inh -8.46*, Kir21 inh 1.16, TRPC4 spec 2 inactive, TRPC4 spec inactive, HEK293 MPD ctr 2-1 3.5%*, HEK293 MPD ctr-1 inactive, TRPC6 block conf 71.2%* and TRPC6 act conf inactive.
Screening O=[N+]([O-])c1ccc(NC2CCN(Cc3ccccc3)CC2)c([N+](=O)[O-])c1 returned TRPC4 act inactive, TRPC6 act inactive, TRPC4 inh inactive, TRPC4 PAM inactive, TRPC6 inh -6.71*, Kir21 inh -0.19, HEK293 MPD ctr-2 -90.0%*, HEK293 MPD ctr 2-2 inactive, TRPC4 ctr mod -17.0%*, TRPC4 ctr inh 2 52.5%*, TRPC6 block conf inactive and TRPC6 act conf inactive.
For COc1ccc(CN2CCNC(=O)C2CC(=O)N2CCCN(C(C)=O)CC2)c(OC)c1 (stereo not drawn) the results were TRPC4 act inactive, TRPC6 act inactive, TRPC4 inh inactive, TRPC4 PAM inactive, TRPC6 inh inactive and Kir21 inh -0.68.
CCc1cccc(OCC(=O)Nc2ccccc2N2CCCC2)c1 was read as TRPC4 act inactive, TRPC6 act inactive, TRPC4 inh inactive, TRPC4 PAM inactive, TRPC6 inh -6.1*, Kir21 inh -0.31, HEK293 MPD ctr-2 inactive, HEK293 MPD ctr 2-2 inactive, TRPC4 ctr mod inactive, TRPC4 ctr inh 2 33.0%*, TRPC6 block conf inactive and TRPC6 act conf inactive.
For O=C(COc1ccc2c3c(c(=O)oc2c1)CCC3)NCc1ccccn1 the results were TRPC4 act inactive, TRPC6 act inactive, TRPC4 inh inactive, TRPC4 PAM inactive, TRPC6 inh -6.13*, Kir21 inh -2.67, HEK293 MPD ctr-2 inactive, HEK293 MPD ctr 2-2 inactive, TRPC4 ctr mod inactive, TRPC4 ctr inh 2 inactive, TRPC6 block conf inactive and TRPC6 act conf inactive.
Oc1ccc(CN2CCc3ccccc3C2)c2cccnc12 was read as TRPC4 act inactive, TRPC6 act inactive, TRPC4 inh -5*, TRPC4 PAM inactive, TRPC6 inh -7.32*, Kir21 inh -10.3*, TRPC4 spec 2 49.0%*, TRPC4 spec 2.4%*, HEK293 MPD ctr 2-1 inactive, HEK293 MPD ctr-1 5.0%*, TRPC6 block conf inactive and TRPC6 act conf inactive.
`Clc1ccc(C2NCCc3sccc32)cc1` (stereo not drawn) gave TRPC4 act inactive, TRPC6 act inactive, TRPC4 inh inactive, TRPC4 PAM inactive, TRPC6 inh -5.92*, Kir21 inh -0.96, HEK293 MPD ctr-2 inactive, HEK293 MPD ctr 2-2 inactive, TRPC4 ctr mod 15.0%*, TRPC4 ctr inh 2 71.0%*, TRPC6 block conf inactive and TRPC6 act conf inactive.
`CN(C)c1ccc2c3c(ccc(N(C)C)c13)C(=O)OC2` gave TRPC4 act inactive, TRPC6 act inactive, TRPC4 inh inactive, TRPC4 PAM inactive, TRPC6 inh -5.95*, Kir21 inh 0.11, HEK293 MPD ctr-2 -408.5%*, HEK293 MPD ctr 2-2 inactive, TRPC4 ctr mod -67.5%*, TRPC4 ctr inh 2 44.5%*, TRPC6 block conf inactive and TRPC6 act conf inactive.
`CCn1cc(Cl)c(C(=O)Nc2nc3ccccc3n2CCN2CCCCC2)n1` gave TRPC4 act inactive, TRPC6 act inactive, TRPC4 inh inactive, TRPC4 PAM inactive, TRPC6 inh -8.65*, Kir21 inh -0.01, HEK293 MPD ctr-2 -270.5%*, HEK293 MPD ctr 2-2 73.5%*, TRPC4 ctr mod -41.5%*, TRPC4 ctr inh 2 65.5%*, TRPC6 block conf 60.5%* and TRPC6 act conf inactive.
